Experimental data taken from ChEMBL document CHEMBL1138628, “Synthesis, in vitro and computational studies of protein tyrosine phosphatase 1B inhibition of a small library of 2-arylsulfonylaminobenzothiazoles with antihyperglycemic activity” (Bioorg Med Chem, 2009).
Values belong to the molecule of their own block, whether it stands above or below them. The source made the active and inactive calls. The rule behind the calls is not given here.

Columns and labels:
Rattus norvegicus = experiment: Antihyperglycemic activity against STZ-nicotinamide-induced diabetes in overnight fasted Wistar rat assessed as decrease in glycemia at 100 mg/kg, administered intragastrically after 5 to 7 hrs by glucose oxidase method; assay type: functional
Outline: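 Male Wistar rats (200–250 g) made diabetic by i.p. nicotinamide 110 mg/kg (saline), then 15 min later i.p. streptozotocin 65 mg/kg (citrate pH 4.5), after overnight fast; hyperglycemia confirmed at 72 h. Test compounds 100 mg/kg or glibenclamide 5 mg/kg given orally as 1% Tween 80 suspension, n = 5. Caudal vein glucose (glucose oxidase glucometer) at 0, 1, 3, 5, 7 h; % variation versus 0 h.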

[1] = target: T1, Tyrosine-protein phosphatase non-receptor type 1 (Homo sapiens) (UniProt P18031); experiment: Inhibition of human recombinant PTP1B expressed in Escherichia coli TB1 assessed as residual activity at 40 uM
T1 sequence (whole entry): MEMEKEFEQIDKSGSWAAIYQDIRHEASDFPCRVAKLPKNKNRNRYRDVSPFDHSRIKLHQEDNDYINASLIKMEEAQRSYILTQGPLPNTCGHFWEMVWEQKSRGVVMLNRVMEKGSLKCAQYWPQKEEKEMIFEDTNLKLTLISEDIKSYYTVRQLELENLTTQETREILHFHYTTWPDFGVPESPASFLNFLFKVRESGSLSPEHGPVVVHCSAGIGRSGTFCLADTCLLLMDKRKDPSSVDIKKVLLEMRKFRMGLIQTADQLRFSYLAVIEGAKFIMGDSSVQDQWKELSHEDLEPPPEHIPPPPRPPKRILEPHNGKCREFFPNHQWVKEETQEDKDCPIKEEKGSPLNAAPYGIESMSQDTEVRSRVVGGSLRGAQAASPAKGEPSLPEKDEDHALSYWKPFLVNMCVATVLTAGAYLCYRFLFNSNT
Outline: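 Single-point screen at 37 °C, pH 7.0: compound at 40 µM final (from 20 mM DMSO solution) in buffer with 2 mM pNPP. Reaction started with 0.16 µg human recombinant PTP-1B in 1 ml. p-Nitrophenol read at 400 nm. Residual activity given as % of DMSO control; quadruplicate.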

[2] = target: T1, Tyrosine-protein phosphatase non-receptor type 1 (Homo sapiens); experiment: Reversible inhibition of human recombinant PTP1B expressed in Escherichia coli TB1 assessed as complete recovery of residual enzyme activity at 4 deg C at 100 uM after 1 hr
[3] = target: T1, Tyrosine-protein phosphatase non-receptor type 1 (Homo sapiens); experiment: Reversible inhibition of human recombinant PTP1B expressed in Escherichia coli TB1 assessed as complete recovery of residual enzyme activity at 37 deg C at 100 uM after 1 hr
[4] = target: T1, Tyrosine-protein phosphatase non-receptor type 1 (Homo sapiens); experiment: Inhibition of human recombinant PTP1B expressed in Escherichia coli TB1-catalyzed hydrolysis of p-nitrophenyl phosphate assessed as decrease in hydrolysis rate by slow binding assay
Outline: (§1)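 Time-course of pNPP hydrolysis by recombinant PTP-1B at several inhibitor concentrations, with p-nitrophenol release followed continuously at 400 nm. Initial rates and curve linearity examined, either without enzyme–inhibitor preincubation or after 30 min preincubation.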

[5] = target: T1, Tyrosine-protein phosphatase non-receptor type 1 (Homo sapiens); experiment: Inhibition of human recombinant PTP1B expressed in Escherichia coli TB1-catalyzed hydrolysis of p-nitrophenyl phosphate assessed as decrease in hydrolysis rate preincubated for 30 mins by slow binding assay; outline: as §1
[6] = target: T2, Tyrosine-protein phosphatase non-receptor type 1 (Homo sapiens, UniProt P18031); experiment: Inhibition of human recombinant PTP1B expressed in Escherichia coli TB1 assessed as residual activity
T2 sequence (P18031 whole entry): T1 sequence (whole entry)
Outline: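 Tagged human PTP-1B produced in E. coli TB1 from pGEX-2T, affinity-purified, thrombin-cleaved, gel-filtered. Run at 37 °C, pH 7.0, in 0.075 M β,β-dimethylglutarate with 1 mM EDTA and 1 mM DTT, substrate 2 mM pNPP (Km). IC50 used varying inhibitor, 10 nM enzyme, KOH stop, p-nitrophenol at 400 nm. Fit of vi/vo versus concentration; quadruplicate.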

[7] = target: T1, Tyrosine-protein phosphatase non-receptor type 1 (Homo sapiens); experiment: Inhibition of human recombinant PTP1B expressed in Escherichia coli TB1-catalyzed hydrolysis of p-nitrophenyl phosphate assessed as decrease in hydrolysis rate using 25 mM pNPP as substrate
Outline: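 Rates at 37 °C, pH 7.0, with 25 mM pNPP (12.5-fold Km), with inhibitor at 2.5, 5.0, 10, 25, 50, 100 and 200 µM. Residual activity measured to test for partial inhibition; quadruplicate.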

[8] = target: T2, Tyrosine-protein phosphatase non-receptor type 1; experiment: Inhibition of human recombinant PTP1B expressed in Escherichia coli TB1 by double reciprocal plot analysis
Outline: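 Initial hydrolysis rates at 37 °C, pH 7.0, across pNPP 0.5–40 mM, with several inhibitor concentrations (e.g. 0, 5, 10, 20, 30 µM). Data analysed as Lineweaver–Burk (1/v vs 1/[S]) plots to assign inhibition type; quadruplicate.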

SMILES: COc1ccc(Cl)cc1C(=O)NCCc1ccc(S(=O)(=O)NC(=O)NC2CCCCC2)cc1
Activity (Rattus norvegicus): Active

Activity [1]: inactive
SMILES: COc1ccc2nc(NS(=O)(=O)c3ccc([N+](=O)[O-])cc3)sc2c1

Activity [1]: Active
Activity [2]: Active
Activity [3]: Active
Activity [4]: Active
Activity [5]: Active
IC50 [6]: 19.5 µM
Activity [7]: Active
Ki [8]: 7.1 µM
SMILES: Cc1ccc2nc(NS(=O)(=O)c3ccc([N+](=O)[O-])cc3)sc2c1
Activity (Rattus norvegicus; route intragastric): 27%

Activity [1]: inactive
SMILES: CC(=O)Nc1ccc(S(=O)(=O)Nc2nc3ccc([N+](=O)[O-])cc3s2)cc1

Activity [1]: inactive
SMILES: CCOc1ccc2nc(NS(=O)(=O)c3ccc(Cl)cc3)sc2c1

Activity [1]: Active
Activity [2]: Active
Activity [3]: Active
Activity [4]: Active
Activity [5]: Active
IC50 [6]: 40.9 µM
Activity [7]: Active
Ki [8]: 20.4 µM
SMILES: CCOc1ccc2nc(NS(=O)(=O)c3ccc([N+](=O)[O-])cc3)sc2c1

Activity [1]: inactive
SMILES: O=[N+]([O-])c1ccc(S(=O)(=O)Nc2nc3ccc(Cl)cc3s2)cc1
